Laboratory results from ChEMBL document CHEMBL4017511, “Discovery of Fragment-Derived Small Molecules for in Vivo Inhibition of Ketohexokinase (KHK)” (J Med Chem, 2017).
pIC50, pKd: −log10 of the molar value. Values after ≈ are worked out from the molar mass of the structure shown. Active and inactive are the calls of the source. The rule behind the calls is not given here.

Tests used:
[1] = Apparent clearance in human liver microsomes; type: ADME, microsome; conditions: read-out: CLH(app)
Ketohexokinase [2] = target: T1, Ketohexokinase (Homo sapiens, UniProt P50053); assay: Inhibition of recombinant human N-terminal His-tagged KHK expressed in Escherichia coli BL21(DE3) using fructose as substrate incubated for 30 mins followed by ATP addition measured for 30 mins by pyruvate kinase-lactate dehydrogenase coupled enzyme assay; conditions: read-out: IC50
T1 sequence (P50053 whole entry): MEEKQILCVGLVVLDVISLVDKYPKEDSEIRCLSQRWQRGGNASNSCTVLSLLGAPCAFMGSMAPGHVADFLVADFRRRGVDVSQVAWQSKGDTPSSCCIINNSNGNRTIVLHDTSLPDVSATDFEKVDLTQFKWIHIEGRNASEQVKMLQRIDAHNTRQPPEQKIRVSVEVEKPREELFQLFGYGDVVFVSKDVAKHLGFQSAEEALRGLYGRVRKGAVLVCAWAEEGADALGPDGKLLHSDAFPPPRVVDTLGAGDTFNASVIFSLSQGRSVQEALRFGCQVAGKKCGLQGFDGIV
In short: (§1)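 Thrombin-cleaved (His-tag removed) human or rat KHK at 10 nM, preincubated 30 min at room temperature with compound (11-point series, 2.5% DMSO). Started with 0.2 mM ATP; NADH A340 read kinetically for 30 min. IC50 from nonlinear fit of percent inhibition; mean of replicates.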

[3] = Octanol/water partition coefficient, log D of the compound at pH 7.4 by shake-flask method; type: physicochemical
In short: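 LogD measured by shake-flask octanol:water partition at pH 7.4.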

Ketohexokinase [4] = target: T1, Ketohexokinase; assay: Binding affinity to full length recombinant human biotin-labeled KHK by SPR assay
In short: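 Full-length biotinylated KHK captured on a streptavidin sensor (7000-8000 RU). Run buffer was 50 mM HEPES pH 7.4, 150 mM NaCl, 0.01% P20, 500 µM TCEP, 3% DMSO at 25 °C. Eleven 2-fold concentrations from 300 µM top, stop-flow with 60 s association and ≥120 s dissociation. Data double-referenced and DMSO-corrected; KD by steady-state affinity fit, n=1.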

[5] = target: T2, Ketohexokinase (Homo sapiens) (UniProt P50053); assay: Inhibition of recombinant full length human His-tagged KHK expressed in Escherichia coli BL21(DE3) using at 240 uM by 1D NMR-STD spectroscopic method
T2 sequence (whole entry): T1 sequence (P50053 whole entry)
In short: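 Full-length His-tagged human KHK (tag retained) at 5 μM in 50 mM Tris-d, 100 mM NaCl, 2 mM TCEP-d, 5% glycerol-d, pH 7.5, 298 K. AMP-PMP at 240 μM served as positive control. Saturation-transfer difference NMR used 512 scans and 3 s Gaussian on/off-resonance saturation. Binding was called from positive difference signals, with ligands assigned against each fragment's 1D 1H reference spectrum.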

[6] = Thermodynamic solubility of compound at pH 7.4; type: physicochemical; conditions: buffer, read-out: Therm_solubility
In short: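 Thermodynamic solubility determined at pH 7.4.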

[7] = Fraction unbound in human plasma at 10 uM measured at 2 to 24 hrs by equilibrium dialysis method; type: ADME, cell-free
Rattus norvegicus = assay: Unbound Cmax in rat at 300 mg/kg, po; type: ADME, organism-based; conditions: in vivo
In short: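 Rats given 300 mg/kg orally in 0.25% HPC-SL/0.05% DOSS vehicle. Free plasma concentrations determined; mean ± SD, n = 3 per data point.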

[8] = Apparent permeability in RRCK cells by LC-MS/MS analysis; type: ADME, cell-based, Canis lupus familiaris, MDCKII-LE; conditions: dog, MDCK
Ketohexokinase [9] = target: T3, Ketohexokinase (Rattus norvegicus, UniProt Q02974); assay: Inhibition of recombinant rat N-terminal His-tagged KHK expressed in Escherichia coli BL21(DE3) using fructose as substrate incubated for 30 mins followed by ATP addition measured for 30 mins by pyruvate kinase-lactate dehydrogenase coupled enzyme assay; conditions: read-out: IC50; in short: as §1
T3 sequence (Q02974 whole entry): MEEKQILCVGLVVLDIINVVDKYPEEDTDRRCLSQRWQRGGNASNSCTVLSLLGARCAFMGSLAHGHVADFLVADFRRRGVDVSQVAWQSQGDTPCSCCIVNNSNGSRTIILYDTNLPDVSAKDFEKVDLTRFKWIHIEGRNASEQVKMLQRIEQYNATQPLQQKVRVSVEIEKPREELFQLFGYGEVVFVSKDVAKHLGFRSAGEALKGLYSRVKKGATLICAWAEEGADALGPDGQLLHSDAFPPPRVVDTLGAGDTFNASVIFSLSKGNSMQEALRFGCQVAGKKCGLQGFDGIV

Row | SMILES | microsomal CLint [1] [µL/min/mg] | pIC50 (Ketohexokinase [2]) | logD [3] | pKd (Ketohexokinase [4]) | inhibition [5] | solubility thermodynamic [6] [µM] | fraction unbound at 10 µM [7] | fCmax (Rattus norvegicus) [µM] | Papp [8] [×10⁻⁶ cm/s] | pIC50 (Ketohexokinase [9])
1 | CCc1cc2nc(C(F)(F)F)c(C#N)c(N3CCC(C)(O)C3)c2[nH]1 (racemic) | 103 | 5.83 | 2.8 | – | – | – | – | – | – | –
2 | C[C@]1(O)CCN(c2nc(N3CCN(CCO)CC3)cc(C(F)(F)F)c2C#N)C1 | 14 | 5.99 | 2.2 | – | – | – | – | – | – | –
3 | N#Cc1c(C(F)(F)F)cc(N2CCN(CCO)CC2)nc1N1CCCC(CO)C1 (stereo not drawn) | – | 4.77 | – | – | – | – | – | – | – | –
4 | N#Cc1cc(F)c(N)nc1Cl | – | < 3.30 | – | 3.99 | Active | – | – | – | – | –
5 | C[C@]1(O)CCN(c2c(C#N)c(C(F)(F)F)nc3cc[nH]c23)C1 | < 8 | 6.17 | 2.2 | – | – | 147 (≈ 45.6 µg/mL) | 0.032 | 1.3 | 14 | 6.19
